These results are taken from ChEMBL document CHEMBL4732211, “Multifunctional agents based on benzoxazolone as promising therapeutic drugs for diabetic nephropathy” (Eur J Med Chem, 2021).

Each structure is given as a SMILES string. The source made the active and inactive calls. The rule behind the calls is not given here.

In test [1] the target is Aldo-keto reductase family 1 member B1 (Rattus norvegicus, UniProt P07943). In words: Inhibition of Wistar rat lens ALR2 assessed as reduction in NADPH oxidation using D,L-glyceraldehyde and NADPH as substrate preincubated for 10 mins followed by substrate addition and measured for 4 mins by spectrophotometric analysis. In kind it is tissue-based.
Test [2] has as its target Aldo-keto reductase family 1 member A1 (Rattus norvegicus, UniProt P51635). Description: Inhibition of Wistar rat kidney ALR1 assessed as reduction in NADPH oxidation using sodium D-glucuronate and NADPH as substrate preincubated for 10 mins followed by substrate addition and measured for 4 mins by spectrophotometric analysis. Type of test: tissue-based.
The species entered for a further test is Rattus norvegicus. In words: Selectivity index, ratio of IC50 for Wistar rat kidney ALR1 to IC50 for Wistar rat lens ALR2. The method in brief: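 Aldose reductases (ALR2, ALR1) prepared from Wistar rats (200-250 g). NADPH loss followed at 340 nm for 4 min after substrate start, following 10 min preincubation. ALR2: pH 6.2 phosphate, 30 °C, NADPH 0.10 mM, D,L-glyceraldehyde 10 mM. ALR1: pH 7.2, 37 °C, NADPH 0.12 mM, D-glucuronate 20 mM. 0.5% DMSO; non-enzymatic rate subtracted. IC50 from log dose-response with ≥3 concentrations (20-80% inhibition), triplicate.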

A short description of test [3]: Antioxidant activity assessed as DPPH radical scavenging activity at 10 uM after 30 mins by spectrophotometric analysis. Type of test: functional. The method in brief:
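DPPH in methanol (1 mL, 0.025 mg/mL) plus methanol 1.9 mL and compound in methanol, final 100, 50 and 10 µM; absorbance at 517 nm. Scavenging % = 1 − (A_sample − A_blank)/A_control, where the blank is compound without DPPH. Trolox reference.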

The test system of test [4] is Mus musculus. In words: Inhibition of polyol pathway in STZ-induced Kunming mouse model of diabetes assessed as decrease in sorbitol level in kidney cortex at 80 mg/kg, po administered daily via gavage for 8 weeks and measured at 6 hrs post-final drug dose by fluorospectrophotometric analysis. Type of test: functional.
The test system of test [5] is Mus musculus. Description: Antioxidant activity in STZ-induced diabetic Kunming mouse assessed as reduction in liver MDA level at 80 mg/kg, po administered daily via gavage for 8 weeks and measured at 6 hrs post-final drug dose relative to STZ-treated group. Type of test: functional. Particulars: 1344 h.
Test [6] relates to Mus musculus. Description: Reno-protective activity in STZ-induced Kunming mouse model of diabetes assessed as reduction in albumin to creatinine ratio at 80 mg/kg, po administered daily via gavage for 8 weeks. In kind it is functional.
Test [7] deals with Mus musculus. Description: Reno-protective activity in STZ-induced Kunming mouse model of diabetes assessed as reduction in urinary total protein excretion at 80 mg/kg, po administered daily via gavage for 8 weeks and measured at week 4 relative to control. Type of test: functional.
Test [8] has as its system Mus musculus. Description: Reno-protective activity in STZ-induced Kunming mouse model of diabetes assessed as reduction in urinary total protein excretion at 80 mg/kg, po administered daily via gavage for 8 weeks and measured at week 6 relative to control. In kind it is functional.
Test [9] relates to Mus musculus. Description: Reno-protective activity in STZ-induced Kunming mouse model of diabetes assessed as reduction in urinary total protein excretion at 80 mg/kg, po administered daily via gavage for 8 weeks and measured at week 8 relative to control. In kind it is functional.
Test [10] concerns Mus musculus. Description: Antidiabetic activity in STZ-induced Kunming mouse model of diabetes assessed as reduction in blood glucose level at 80 mg/kg, po administered QD via gavage for 4 weeks and measured at week 2 to 4. Particulars: time 2-4 weeks. Type of test: functional, organism-based.

Chain of Aldo-keto reductase family 1 member A1 (P51635 whole entry, looked up): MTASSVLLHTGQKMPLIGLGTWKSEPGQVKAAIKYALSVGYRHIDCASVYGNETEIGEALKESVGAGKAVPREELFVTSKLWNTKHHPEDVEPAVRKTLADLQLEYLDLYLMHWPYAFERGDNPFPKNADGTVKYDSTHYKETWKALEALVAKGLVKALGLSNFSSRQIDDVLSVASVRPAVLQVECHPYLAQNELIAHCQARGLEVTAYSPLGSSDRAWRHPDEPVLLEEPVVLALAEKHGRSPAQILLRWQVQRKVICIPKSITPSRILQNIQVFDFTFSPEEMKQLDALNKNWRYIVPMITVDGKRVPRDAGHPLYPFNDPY

On to `O=C(O)Cn1c(=O)oc2c(-c3ccc(-c4ccc5ccccc5c4)cc3)cccc21`, for which the IC50 in [1] worked out at 0.023 µM; in test [2], 8.9 µM. In addition, the Ratio IC50 in the test filed under Rattus norvegicus is 387.

Consider `COc1ccc(-c2cccc3c2oc(=O)n3CC(=O)O)c(OC)c1`, for which the IC50 in test [1] is 0.0855 µM; in [2], 72.4 µM. The Ratio IC50 in the test filed under Rattus norvegicus was 847.

`O=C(O)Cn1c(=O)oc2c(-c3ccc(C(F)(F)F)cc3)cccc21`: the IC50 in [1] was 0.0097 µM; in test [2] it was 14.4 µM. Further, the Ratio IC50 in the test filed under Rattus norvegicus turned out to be 1480.

Turning to `COc1ccc(CCc2cccc3c2oc(=O)n3CC(=O)O)cc1`, the IC50 in [1] worked out at 0.125 µM; in [2] it was 174 µM. In the test listed under Rattus norvegicus, the Ratio IC50 stood at 1390.

Take `O=C(O)Cn1c(=O)oc2c(/C=C/c3ccc(O)c(O)c3)cccc21`: the IC50 turned out to be 0.0454 µM in test [1] and 0.79 µM in [2]. For the same compound, the Ratio IC50 in the test listed under Rattus norvegicus turned out to be 17. Besides, the Activity in [3] is 22.7%.

As for `O=C(O)Cn1c(=O)oc2c(-c3ccc(-c4cccc5ccccc45)cc3)cccc21`, the IC50 in [1] is 0.0224 µM; in [2], 45.7 µM. The Ratio IC50 in the test filed under Rattus norvegicus came out at 2040.

Turning to `O=C(O)Cn1c(=O)oc2ccc(/C=C/c3ccccc3)cc21`, the values for the IC50 in test [1] and in test [2] were 0.226 µM and 17.4 µM, respectively. In addition, the Ratio IC50 in the test filed under Rattus norvegicus is 77.

As for `CN(C)C(=N)NC(=N)N` [METFORMIN], the inhibition entry with Mus musculus [4] was “inactive”. Besides, the inhibition in vivo at 80 mg/kg was 43% in the test with Mus musculus [5]; 6% with Mus musculus [7] (672 h, time 4 weeks); 41% in the test on Mus musculus [8] (1008 h, time 6 weeks); 18% in the test with Mus musculus [9] (1344 h). In addition, in the test with Mus musculus [6], the inhibition result is “Active”.

Regarding `O=C(O)Cn1c(=O)oc2c(/C=C/c3ccccc3)cccc21`, the IC50 in [1] worked out at 0.0547 µM; in [2], 1700 µM. Further, the Ratio IC50 in the test filed under Rattus norvegicus was 31000.

For the compound `O=C(O)Cn1c(=O)oc2c(-c3ccc(CO)cc3)cccc21`, the IC50 came out at 0.0245 µM in test [1] and 30.9 µM in test [2]. Besides, the Ratio IC50 in the test filed under Rattus norvegicus amounted to 1260.

Take `O=C(O)Cn1c(=O)oc2c(/C=C/c3ccc(O)cc3)cccc21`: the IC50 in test [1] was determined as 0.0348 µM; in [2] it was 67.6 µM. Also, in the test listed under Rattus norvegicus, the Ratio IC50 turned out to be 1940. The Activity in test [3] was 22.7%.

For the compound `O=C(O)Cn1c(=O)oc2c(/C=C/c3ccc(C(F)(F)F)cc3)cccc21`, the results for the IC50 in [1] and in test [2] were 0.143 µM and 2880 µM, respectively. The Ratio IC50 in the test listed under Rattus norvegicus came out at 20100.

With `COc1cc(CCc2cccc3c2oc(=O)n3CC(=O)O)ccc1O`, the IC50 was found to be 0.0901 µM in [1] and 15.5 µM in [2]. Moreover, the Ratio IC50 in the test filed under Rattus norvegicus turned out to be 172. In addition, the Activity in [3] stood at 22.7%.

With `CC(/C=C1\SC(=S)N(CC(=O)O)C1=O)=C\c1ccccc1`, in the test on Mus musculus [4], the inhibition entry was “Active”. Also, the inhibition in vivo at 80 mg/kg in the test on Mus musculus [5] was 65%. In addition, the outcome in the test with Mus musculus [6], in the test with Mus musculus [10], in the test on Mus musculus [7] (time 4.0 weeks), in the test on Mus musculus [8] (time 6.0 weeks) and in the test on Mus musculus [9] was inactive.

For the compound `O=C(O)Cn1c(=O)oc2cc(/C=C/c3ccccc3)ccc21`, the half-inhibitory concentration (IC50) was 0.0657 µM in test [1] and 2.57 µM in test [2]. Besides, the Ratio IC50 in the test listed under Rattus norvegicus came out at 39.

For `O=C(O)Cn1c(=O)oc2c(-c3ccc(O)c(O)c3)cccc21`, the IC50 came out at 0.387 µM in [1] and 6.6 µM in test [2]. The Ratio IC50 in the test listed under Rattus norvegicus came to 17. The Activity in test [3] came to 61.7%.

Regarding `O=C(O)Cn1c(=O)oc2cc(/C=C/c3ccc(O)cc3)ccc21`, the figures for the concentration for half-maximal inhibition (IC50) in test [1] and in [2] were 0.0465 µM and 575 µM, respectively. For the same compound, the Ratio IC50 in the test listed under Rattus norvegicus came out at 12400.

Regarding `COc1ccc(-c2cccc3c2oc(=O)n3CC(=O)O)cc1`, the IC50 was determined as 0.0238 µM in test [1] and 1.05 µM in [2]. Moreover, the Ratio IC50 in the test filed under Rattus norvegicus was determined as 44.

Take `O=C(O)Cn1c(=O)oc2cccc(/C=C/c3ccccc3)c21`: the IC50 in test [1] came out at 55 µM; in [2], 363 µM. Besides, in the test listed under Rattus norvegicus, the Ratio IC50 was 6.6.

With `COc1ccc(-c2cccc3c2oc(=O)n3CC(=O)O)cc1OC`, the concentration for half-maximal inhibition (IC50) in [1] came to 0.0635 µM; in [2], 32.4 µM. Besides, the Ratio IC50 in the test listed under Rattus norvegicus amounted to 510.

As for `COc1ccc(/C=C/c2cccc3c2oc(=O)n3CC(=O)O)cc1OC`, the IC50 was 0.0338 µM in [1] and 29.5 µM in test [2]. Besides, the Ratio IC50 in the test listed under Rattus norvegicus came out at 873.

`O=C(O)Cn1c(=O)oc2c(-c3ccc(-c4ccccc4)cc3)cccc21`: the IC50 is 0.0754 µM in test [1] and 6.2 µM in [2]. Also, the Ratio IC50 in the test listed under Rattus norvegicus amounted to 82.

Take `COc1ccc(/C=C/c2cccc3c2oc(=O)n3CC(=O)O)cc1`: the IC50 came to 0.0106 µM in test [1] and 6.3 µM in test [2]. Further, in the test filed under Rattus norvegicus, the Ratio IC50 turned out to be 594.

For the compound `O=C(O)Cn1c(=O)oc2c(-c3ccccc3)cccc21`, the IC50 in test [1] was 0.149 µM; in [2] it was 447 µM. Besides, the Ratio IC50 in the test listed under Rattus norvegicus stood at 3000.

For `CC(C)(C)c1ccc(-c2cccc3c2oc(=O)n3CC(=O)O)cc1`, the IC50 was found to be 0.0212 µM in [1] and 174 µM in [2]. For the same compound, the Ratio IC50 in the test listed under Rattus norvegicus is 8200.
